From ChEMBL document CHEMBL1140054, “Phosphate prodrugs derived from N-acetylglucosamine have enhanced chondroprotective activity in explant cultures and represent a new lead in antiosteoarthritis drug discovery” (J Med Chem, 2008)

Assays:
[1] = Cytotoxicity against bovine chondrocytes at 0.1 mM after 96 hrs by MTT cell viability assay; assay type: cell-based, Bos taurus; details: cattle, 100 µM
In short: (§1)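 Chondrocytes isolated from mature bovine (>18 months) metacarpophalangeal cartilage by 1 h 0.1% pronase then overnight 0.04% collagenase digestion at 37 °C. Cultured 96 h in serum-free DMEM with gentamicin and 1% HEPES, with or without compound (10-0.1 mM). MTT at final 1 mg/mL for 3 h; formazan dissolved in DMSO and OD read. Viability given as % of untreated cells; n experiments from different cows, in triplicate.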

[2] = Chondroprotective activity in bovine articular cartilage explant cultures assessed as reduction in IL1-induced glycosaminoglycan release at 0.1 mM after 96 hrs; assay type: functional, Bos taurus
In short: (§2)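 Full-depth articular cartilage explants (50-100 mg) from mature bovine metacarpophalangeal joints; equilibrated 48 h in DMEM with 10% FCS, gentamicin, 1% HEPES, then washed in serum-free medium. Cultured in triplicate in serum-free DMEM with or without compound (10-0.1 mM); 10 ng/mL recombinant human IL-1 added to half the wells. After 96 h, media sulfated GAG measured by DMMB dye binding (A525) against shark chondroitin sulfate C standard.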

[3] = Cytotoxicity against bovine chondrocytes at 1 mM after 96 hrs by MTT cell viability assay; assay type: cell-based, Bos taurus; details: cattle, 1000 µM; in short: as §1
[4] = Chondroprotective activity in bovine articular cartilage explant cultures assessed as reduction in IL1-induced glycosaminoglycan release at 0.1 mM after 96 hrs relative to control; assay type: functional, Bos taurus; design: scale not given: the % may be the effect or the level left; in short: as §2
[5] = Chondroprotective activity in bovine articular cartilage explant cultures assessed as reduction in IL1-induced glycosaminoglycan release at 1 mM after 96 hrs; assay type: functional, Bos taurus; in short: as §2
[6] = Chondroprotective activity in bovine articular cartilage explant cultures assessed as reduction in IL1-induced glycosaminoglycan release at 10 mM after 96 hrs; assay type: functional, Bos taurus; in short: as §2
[7] = Chondroprotective activity in bovine articular cartilage explant cultures assessed as reduction in IL1-induced glycosaminoglycan release at 10 mM after 96 hrs relative to control; assay type: functional, Bos taurus; design: scale not given: the % may be the effect or the level left; in short: as §2
[8] = Cytotoxicity against bovine chondrocytes at 10 mM after 96 hrs by MTT cell viability assay; assay type: cell-based, Bos taurus; details: cattle, 10000 µM; in short: as §1
[9] = Chondroprotective activity in bovine articular cartilage explant cultures assessed as reduction in IL1-induced glycosaminoglycan release at 1 mM after 96 hrs relative to control; assay type: functional, Bos taurus; design: scale not given: the % may be the effect or the level left; in short: as §2

Row | SMILES | Activity [1] [%] | fold change (FC) [2] | Activity [3] [%] | Activity [4] [%] | fold change (FC) [5] | fold change (FC) [6] | Activity [7] [%] | Activity [8] [%] | Activity [9] [%]
1 | CCOC(=O)[C@H](C)NP(=O)(OC[C@H]1OC(O)[C@H](NC(C)=O)[C@@H](O)[C@@H]1O)Oc1ccc(OC)cc1 (some centres not stated) | 89 | 4.4 | 76 | -1.9 |  |  |  |  | 
2 | CCCCOC(=O)[C@@H]1CCCN1P(=O)(OC[C@H]1OC(O)[C@H](NC(C)=O)[C@@H](O)[C@@H]1O)Oc1ccc(OC)cc1 (some centres not stated) | 98 | 4.1 |  | -17.5 |  |  |  |  | 
3 | COC(=O)[C@H](C)NP(=O)(OC[C@H]1OC(O)[C@H](NC(C)=O)[C@@H](O)[C@@H]1O)Oc1ccc(OC)cc1 (some centres not stated) | 97 | 3.9 | 37 | 15.8 |  |  |  |  | 
4 | COc1ccc(OP(=O)(N[C@H](C(=O)OCc2ccccc2)C(C)C)OC[C@H]2OC(O)[C@H](NC(C)=O)[C@@H](O)[C@@H]2O)cc1 (some centres not stated) | 104 | 4 | 100 | 2.5 | 0.9 | 0.5 | 85.3 | 40 | 77.6
5 | CCOC(=O)CN(C)P(=O)(OC[C@H]1OC(O)[C@H](NC(C)=O)[C@@H](O)[C@@H]1O)Oc1ccc(OC)cc1 (some centres not stated) | 100 | 5.4 | 100 | -16.3 |  |  |  |  | 
6 | N[C@H]1C(O)O[C@H](CO)[C@@H](O)[C@@H]1O (some centres not stated) [GLUCOSAMINE] | 106 | 5.1 | 88 | 0.8 | 4.7 | 2 | 19 | 56 | 3.4
7 | COc1ccc(OP(=O)(NCC(=O)OCc2ccccc2)OC[C@H]2OC(O)[C@H](NC(C)=O)[C@@H](O)[C@@H]2O)cc1 (some centres not stated) | 99 | 4.2 | 100 | -12.2 | 1.2 |  |  |  | 73.6
8 | COc1ccc(OP(=O)(N[C@@H](Cc2ccccc2)C(=O)OCc2ccccc2)OC[C@H]2OC(O)[C@H](NC(C)=O)[C@@H](O)[C@@H]2O)cc1 (some centres not stated) |  |  |  |  |  | 2.1 | 2.3 | 49 | 
9 | COc1ccc(OP(=O)(N[C@H](C(=O)OC2CCCCC2)C(C)C)OC[C@H]2OC(O)[C@H](NC(C)=O)[C@@H](O)[C@@H]2O)cc1 (some centres not stated) | 92 | 4.8 | 30 | -6.3 |  |  |  |  | 
10 | CCOC(=O)CNP(=O)(OC[C@H]1OC(O)[C@H](NC(C)=O)[C@@H](O)[C@@H]1O)Oc1ccc(OC)cc1 (some centres not stated) | 78 | 3.6 | 37 | -19.3 |  |  |  |  | 
11 | COc1ccc(OP(=O)(NC(C)(C)C(=O)OCc2ccccc2)OC[C@H]2OC(O)[C@H](NC(C)=O)[C@@H](O)[C@@H]2O)cc1 (some centres not stated) | 99 | 3.4 | 95 | -2.2 | 4.2 |  |  |  | -0.3
12 | COc1ccc(OP(=O)(N[C@@H](CCSC)C(=O)OCc2ccccc2)OC[C@H]2OC(O)[C@H](NC(C)=O)[C@@H](O)[C@@H]2O)cc1 (some centres not stated) | 103 | 3.8 | 49 | 18 | 1.6 |  |  |  | 62.2
13 | CCOC(=O)[C@@H](NP(=O)(OC[C@H]1OC(O)[C@H](NC(C)=O)[C@@H](O)[C@@H]1O)Oc1ccc(OC)cc1)C(C)C (some centres not stated) | 94 | 4.4 |  | -21.1 |  |  |  |  | 
14 | COc1ccc(OP(=O)(N[C@@H](C)C(=O)OCc2ccccc2)OC[C@H]2OC(O)[C@H](NC(C)=O)[C@@H](O)[C@@H]2O)cc1 (some centres not stated) | 104 | 4.6 | 81 | -2.2 | 4.2 | 2 | 24.2 | 85 | 5.6
15 | CC[C@H](C)[C@H](NP(=O)(OC[C@H]1OC(O)[C@H](NC(C)=O)[C@@H](O)[C@@H]1O)Oc1ccc(OC)cc1)C(=O)OCc1ccccc1 (some centres not stated) | 110 | 3.9 | 118 | 5.2 | 1.2 | 0.5 | 74.6 | 56 | 70.8
16 | COc1ccc(OP(=O)(N[C@@H](CC(C)C)C(=O)OCc2ccccc2)OC[C@H]2OC(O)[C@H](NC(C)=O)[C@@H](O)[C@@H]2O)cc1 (some centres not stated) | 87 | 4.1 | 20 | 12.2 | 2.6 | 0.9 | 64 | 39 | 44.7
17 | COc1ccc(OP(=O)(N[C@H](C(=O)OC(C)C)C(C)C)OC[C@H]2OC(O)[C@H](NC(C)=O)[C@@H](O)[C@@H]2O)cc1 (some centres not stated) | 93 | 3.2 | 56 | 14 | 3.6 |  |  |  | 12.1
18 | COc1ccc(OP(=O)(N[C@H](C)C(=O)OCc2ccccc2)OC[C@H]2OC(O)[C@H](NC(C)=O)[C@@H](O)[C@@H]2O)cc1 (some centres not stated) | 96 | 3.4 | 66 | 24.3 | 2.8 |  |  |  | 31
19 | CC(=O)N[C@@H]1[C@@H](O)[C@H](O)[C@@H](CO)O[C@H]1O [N-ACETYLGLUCOSAMINE] | 107 | 4.3 | 70 | 5.4 | 4.5 | 2.9 | 9.3 | 61 | -1
20 | COc1ccc(OP(=O)(OC[C@H]2OC(O)[C@H](NC(C)=O)[C@@H](O)[C@@H]2O)N2CCC[C@H]2C(=O)OCc2ccccc2)cc1 (some centres not stated) | 78 | 4 | 85 | -21.9 | 4.1 | 0.8 | 65.6 | 63 | 2.2
